ChEMBL document CHEMBL4513216, “Probing the Open Global Health Chemical Diversity Library for Multistage-Active Starting Points for Next-Generation Antimalarials” (ACS Infect Dis, 2020)

Assay: Toxicity liver stage against HepG2, at 10uM
Format: cell-based
Parameters: test concentration 10 uM, cell line HepG2-A16-CD81EGFP
Conditions: human, HepG2-A16-CD81EGFP cells; read-out: INHIBITION
In short: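 Uninfected HepG2-A16-CD81EGFP cells, 3 × 10^3 per well, 1536-well, plated on prespotted compound at 10 μM final, parasite-free screening media added to match infected plates; puromycin 10 μM positive, DMSO 0.5% negative; run in parallel with 48 h PbLuc assay at 37 °C, 5% CO2; viability by CellTiter-Glo luminescence, normalized to controls.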

SMILES | cytotoxicity at 10 µM [%]
CCC(CC)C(=O)c1c[nH]c(C(=O)N2CCN(c3ccccc3)CC2)c1 | 14.7
C/C(NC(=O)c1cccs1)=C1\C(=O)C[C@@H]2[C@H]1C2(C)C | -1.18
CC(C)(C)n1ncc2c(=O)n(CC(=O)NCCc3ccccc3)cnc21 | -11.3
O=C(c1cn(Cc2ccccc2)c2ncccc12)N1CCCCC1 | 1.2
O=c1nc(SCc2ccc(Cl)cc2)c2c(n1CCO)CCC2 | 12.3
O=C(Cc1cccs1)N1CC[C@H]2[C@H]1CCN2Cc1cccnc1 | 2.41
CC(=O)N1CCC2(C=C(C(=O)NC3CC3)c3ccccc32)CC1 | 4.59
CCC(=O)N1CCC2(CC1)CC(CC(N)=O)c1ccc(F)cc12 (stereo unspecified) | 11.8
CNC(=O)c1cc2c(nc1NCC(C)C)CCN(S(C)(=O)=O)CC2 | -161
Cc1occc1C(=O)N1CCC2(CCN(Cc3nccs3)CC2)C1 | -5.33
O=C(C1CCCC1)N1CCO[C@H]2[C@H](OCC3CCOCC3)CC[C@@H]21 | 5.05
Cn1c(N)c2c(=O)n(C)c(-c3ccc(Cl)cc3)cc2c(C#N)c1=O | -8.91
O=S(=O)(c1ccccc1)N1CCN(CCn2ccnc2)CC1 | -21.6
O=C(O)c1nnn(Cc2cccc(C(F)(F)F)c2)c1-c1cccnc1 | 6.46
CN(C)c1nc2n(c(=O)n1)CCN2C(=O)Nc1ccc(Cl)cc1 | 6.36
Cc1nn(C)c2cnn(Cc3ccc(C(=O)NC4CC4)cc3)c12 | 6.42
COc1ccc(CNc2nc(C3CC3)nc3c(C)nn(C)c23)cc1 | 5.4
Cc1cc(-c2ccc(=O)n(C3CCN(S(=O)(=O)N(C)C)CC3)n2)c(C)o1 | 6.54
Cc1n[nH]cc1C(=O)N1CCCC1c1cc[nH]n1 (stereo unspecified) | -23.1
Cc1cc2n(n1)[C@@H](C(F)(F)F)C[C@@H](C1CCN(C(=O)C(C)C)CC1)N2 | -30
CC(=O)c1cc(C(=O)N2Cc3ccccc3OC3(CCOCC3)C2)cs1 | -20
NCC(=O)N1CCC2(CC1)CN(C(=O)Cc1ccc(Cl)cc1)CCO2 | 5.56
N#Cc1cc2cc(Cl)cnc2nc1O | 4.29

SMILES | cytotoxicity at 10 µM [%]
CCOc1ccc(N(CCC#N)C(=O)c2ccc(SC)nc2)cc1 | 5.93
O=C(Nc1cnn(Cc2ccccc2)c1)N1CCN(CCO)CC1 | 2.11
CCc1nnc2n1CC(CNCc1nc(-c3ccsc3)no1)CC2 (stereo unspecified) | -5.34
COC(=O)c1cc(NC(=O)CCc2cscn2)ccc1C | -0.172
CC(C)c1ccc(OCCC(=O)N(C)C)cc1 | 3.81
Cc1noc(C)c1S(=O)(=O)N1CCC(n2cccn2)CC1 | 2.63
Cc1cc(COc2ccc(OC3CCCCNC3=O)cc2)on1 (stereo unspecified) | 13.4
CN(Cc1nc(C(F)(F)F)cs1)C(=O)CCc1ccccn1 | 23.5
COCCC(=O)N(C)Cc1nc(C(F)(F)F)cs1 | 23.3
Cn1cc(S(=O)(=O)Nc2ccc(Cl)cn2)cc1C(N)=O | -1.7
O=C(CNC(=O)c1ccoc1)NC(c1ccc(F)cc1)C(F)(F)F (stereo unspecified) | -2.51
Cc1cc(CN(C2CC2)C(C)C(C)C)no1 (stereo unspecified) | 0.519
O=C1CC2(CCSC2)C(=O)N1Cc1ncc(-c2cccc(F)c2)o1 (stereo unspecified) | 10.3
COCC(C)NC(=O)c1cncc(Br)c1 (stereo unspecified) | 3.73
Cc1noc(NCc2cc(F)ccc2F)n1 | -4.86
Cc1noc(-c2cccnc2N2CCN(c3cnn(C)c3)CC2)n1 | 1.12
COc1cc2c(cc1CNC(=O)Cc1ccc(C)nc1)OC(C)C2 (stereo unspecified) | -6.47
CCN(CC(=O)Nc1cc(Cl)ccc1C)C(=O)c1cnccn1 | -0.12
O=C(CN1CCN(CCO)CC1)NCCc1c(F)cccc1F | -9.83
CC(C)CCN1CCN(Cc2nc(C(C)C)no2)CC1 | -6.71
Cc1nc(C)n(CC2CCCCN2CCCS(N)(=O)=O)n1 (stereo unspecified) | -3.73
CC1CN(c2cc(CNCc3cccc4c3OCCO4)ccn2)CCO1 (stereo unspecified) | 3.96
CCCn1nnnc1CN1Cc2ccccc2CC1c1nnc(C)o1 (stereo unspecified) | 9.52

SMILES | cytotoxicity at 10 µM [%]
Cn1c(C(=O)N(CC(N)=O)C2CCCC2)cc(Cl)c1Cl | 9.31
Cc1cnc(C(=O)N2CCN(Cc3csc(C)n3)CC2)cn1 | -132
COCCn1ccc(NC(=O)Nc2ccccn2)n1 | 3.18
CN(Cc1ncnn1C)C(=O)c1ccccc1NCc1ccccc1 | 15.3
CCCc1cc(N2CCCCC2Cn2cc(C)cn2)n2ncnc2n1 (stereo unspecified) | -0.554
CNC(=O)C1CCN(Cc2cc3c(cc2O)CCC3)CC1 | 4.83
Cc1nc(C2(NCc3ccc(C#N)cc3F)CCCCC2)no1 | -11.2
COc1cccc(-c2csc(Cn3ccc(=O)[nH]c3=O)n2)c1 | 3.57
COC(=O)NC1(C(=O)NCc2ccc(-c3ccn[nH]3)cc2)CCCC1 | -7.65
CC(C)CC(NS(C)(=O)=O)C(=O)N(C)Cc1nnc2n1CCC2 (stereo unspecified) | -4.22
CN1CCN(C(=O)CCCc2ccccn2)c2ccc(F)cc21 | 1.66
CCCc1cc(NC(=O)c2ccc(Cl)c(N3CCNC3=O)c2)n[nH]1 | -4.55
CC(C)C(NC(=O)c1ccc(Cl)cc1Cl)C(=O)Nc1cnn(C)c1 (stereo unspecified) | -2.65
COCC(=O)NCCc1ccc(I)s1 | 11.3
Cc1ccc(O)c(C(=O)N2CCC(CN3CCCCCC3)CC2)c1 | 5.52
CCCC(=O)NCc1cc(Br)c(OC)c(OC)c1 | 1.11
O=C(C(CNCc1ccncc1)c1ccccc1)N1CCOCC1 (stereo unspecified) | -19
CCN(C(=O)CCCOc1ccccc1F)c1ccncc1 | -5.69
Cn1ccnc1CN(CCCO)C1CCCc2ccccc21 (stereo unspecified) | -6.91
CC(C)(C)NC(=O)CN1CCN(C(=O)Nc2ccc(F)cc2F)CC1 | -23.2
CC(=O)NCc1cc2n(n1)CCN(Cc1cccc(Cl)c1Cl)C2 | -12.8
CCn1ncnc1C(C)Nc1cc(C)c2ccc(SC)cc2n1 (stereo unspecified) | -0.995
COc1cccc(CN2CCN(c3cccc(C(C)C)n3)CC2)c1F | 4.25

SMILES | cytotoxicity at 10 µM [%]
COc1ccc(-c2n[nH]cc2CN(C)Cc2ccoc2)c(F)c1 | -0.174
CN(C)S(=O)(=O)N1CC[C@]2(O)CCN(CCCc3cccnc3)C[C@@H]2C1 | -6.55
CC(C)C(=O)NCC(=O)N1CCC2(CC1)c1ccccc1[C@@H](N)[C@@H]2O | 0.174
COc1cc2[nH]c(=O)c(CN3CCC[C@H]3CO)cc2c(OC)c1OC | -10.7
COCc1ccc(C(=O)N2CC[C@@](O)(COC)C(C)(C)C2)o1 | -2.69
CC(C)=CCN1CCN(CCCOc2ccccc2)[C@H]2CS(=O)(=O)C[C@H]21 | -8.34
CC(C)Cc1noc(-c2ccc(NCc3noc(C(C)C)n3)nc2)n1 | 0.178
CN(C)c1nc2c(c(N3CCCC4(CC3)CNC(=O)O4)n1)CCCC2 (stereo unspecified) | -1.07
COc1ccc(N2CCC(N3CCOC(C(F)(F)F)C3)CC2)cc1 (stereo unspecified) | -20.5
COc1ccc(Cn2c(Cc3c(C)n[nH]c3C)n[nH]c2=O)cc1 | -142
COc1ccc(OCCCN(C)C(=O)C2CCCN2C(N)=O)cc1 (stereo unspecified) | 1.7
NCC1Cc2cc(F)cc(-c3cnccn3)c2O1 (stereo unspecified) | -9.78
CCOC(=O)N1CCN(CC(=O)Nc2nnc(C)s2)CC1 | 1.31
Cc1n[nH]c(C)c1CNC(=O)CSCc1ccccc1Cl | -4.02
CC1CN(C)CCN1C(=O)c1ccn(-c2ccccc2Cl)n1 (stereo unspecified) | -6.33
CN(Cc1ccccc1)C(=O)CN1CCCC(Cn2cncn2)C1 (stereo unspecified) | -11.8
CN(Cc1cnn(C)c1)C(=O)NCc1ccc2c(c1)OCCO2 | -8.01
Nc1nc(CN2CCCC2Cn2cncn2)nc2ccccc12 (stereo unspecified) | -11.7
Cc1ccc(-c2cc(CNC(=O)N3CCC(O)CC3)on2)cc1 | -4.62
CCS(=O)(=O)c1ccccc1N1CCC(NC(=O)C(C)C)CC1 | -3.87
CC(C)(C)c1cc(C(=O)NCCN2CCCS2(=O)=O)[nH]n1 | -8.16
CCc1nnsc1C(=O)N1CCCC1c1c(C)nn(C)c1OC (stereo unspecified) | -1.67
CCc1ccc(C(=O)N2CCCC(CNS(C)(=O)=O)C2)o1 (stereo unspecified) | -19.7

SMILES | cytotoxicity at 10 µM [%]
Cn1ccc(C(=O)NCc2ccccc2CN2CCCCC2)cc1=O | -2.51
CCn1cc(NC(=O)NCc2ccc3c(c2)OCO3)cn1 | -1.1
Cc1cc(C(=O)NCC(C)N2CCc3ccccc32)on1 (stereo unspecified) | -22.8
Cc1nc(C2CCCN(C(=O)c3cnn(C4CCCCC4)c3)C2)no1 (stereo unspecified) | -6.37
CCOC(C)C(=O)NCc1ccc(N(C)C)cc1 (stereo unspecified) | -13.3
COc1ccccc1CC1CCCN(CC(=O)NC2CC2)C1 (stereo unspecified) | 6.75
O=c1n(CCSCc2ccccc2Cl)nc2ccccn12 | -7.68
O=C(NCc1ccc(Br)cc1)NCC1CCOC1 (stereo unspecified) | -4.51
Cc1nn(C)c(N2CCOCC2)c1CNC1CCOc2ccccc21 (stereo unspecified) | -7.44
COc1ccc(CCN2CCc3c(nc(C4CC4)n3C)C2)cc1 | -0.729
c1cnc(Nc2cc(CCC3CCCNC3)ccn2)cn1 (stereo unspecified) | -7.58
Cc1nc(-c2ccccc2)cc(C2CCNCC2)n1 | 3.78
Cc1nc(CN2CCc3ncnc(-c4cccnc4)c3CC2)cs1 | 7.51
CN(C)C(=O)COC[C@@]12CCC[C@@H]1CN(C1CCCC1)C2 | -13.2
COCC1CC2(CCN(C(=O)c3ccc(C)nc3)CC2)CO1 (stereo unspecified) | -127
COCCN1C[C@H]2CC[C@@]3(N=C(C)N(CC4CC4)C3=O)[C@H]2C1 | -7.5
CC(C)CN1CCC2(CC1)C(=O)Nc1ccc(C(=O)NC(C)C)cc12 | -13.9
CCCN1C(=O)[C@@H]2CC[C@H]1CN(S(=O)(=O)c1cccc(Cl)c1)C2 | -2.78
CNc1nc(C)c(C(=O)N2C[C@@H]3CC[C@H]2CN(c2cnccn2)C3)s1 | 13.6
